Reference: paper PMC3954597 (Biochemistry, 2014)
Substitutions are numbered along the chain they refer to.

Legend:
Format in all cases: biochemical
R47E PTP1B = target: T1, R47E PTP1B (Homo sapiens, UniProt P18031, R47E); assay: PTP assay, R47E PTP1B
T1 sequence (P18031 1-321 R47E): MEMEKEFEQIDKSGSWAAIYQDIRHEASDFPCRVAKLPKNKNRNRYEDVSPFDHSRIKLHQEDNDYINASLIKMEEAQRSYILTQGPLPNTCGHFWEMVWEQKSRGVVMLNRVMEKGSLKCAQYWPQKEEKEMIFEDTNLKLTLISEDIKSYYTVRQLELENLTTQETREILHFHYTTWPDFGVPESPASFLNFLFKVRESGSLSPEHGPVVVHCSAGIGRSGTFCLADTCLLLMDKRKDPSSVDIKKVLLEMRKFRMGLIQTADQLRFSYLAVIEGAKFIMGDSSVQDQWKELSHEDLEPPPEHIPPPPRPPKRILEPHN
In short: (§1)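 E. coli-expressed catalytic domains were used: wild-type, R24M or R47E PTP1B (aa 1–321), and SHP-1 (aa 205–595). Reactions started with PTP (0.5–20000 nM final) and dephosphorylation was monitored continuously at 282 nm. kcat, KM and kcat/KM came from initial-rate fits (Michaelis–Menten, or V = kcat[E][S]/KM when KM >> [S]) or from fits of progress curves.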

R24M PTP1B = target: T2, R24M PTP1B (Homo sapiens, UniProt P18031, R24M); assay: PTP assay, R24M PTP1B
T2 sequence (P18031 1-321 R24M): T1 sequence (P18031 1-321 R47E) with R24M, E47R
In short: as §1

PTPD1 = target: T3, PTPD1 (Homo sapiens, UniProt Q16825); assay: Pre-steady-state; conditions: 25 °C; initial phase not resolved, too fast for the instrument
T3 sequence (Q16825 875-1174): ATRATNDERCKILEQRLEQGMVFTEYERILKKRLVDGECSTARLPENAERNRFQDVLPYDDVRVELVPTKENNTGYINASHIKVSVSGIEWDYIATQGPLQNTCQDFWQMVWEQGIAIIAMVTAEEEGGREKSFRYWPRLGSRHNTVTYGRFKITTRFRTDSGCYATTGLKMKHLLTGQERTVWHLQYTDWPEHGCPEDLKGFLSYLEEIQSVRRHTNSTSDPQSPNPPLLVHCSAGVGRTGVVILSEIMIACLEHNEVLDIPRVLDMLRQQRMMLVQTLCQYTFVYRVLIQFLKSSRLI

PTP1B = target: T4, PTP1B (Homo sapiens, UniProt P18031); assay: PTP assay, wild-type PTP1B; conditions: WT PTP1B aa 1–321; pH 7.4
T4 sequence (P18031 1-321): T1 sequence (P18031 1-321 R47E) with E47R
In short: as §1

O=[N+]([O-])c1ccc(OP(=O)(O)O)cc1 [pNPP, p-nitrophenyl phosphate, reference compound]
Km (R47E PTP1B; R47E PTP1B aa 1–321, pH 7.4): 2800 ± 300 µM | kcat (R47E PTP1B; R47E PTP1B aa 1–321, pH 7.4): 16 ± 1 s⁻¹ | kcat/KM x 10^7 (R47E PTP1B; R47E PTP1B aa 1–321, pH 7.4): 0.00057 x 10^7 M^−1 s^−1 | WT/R47E (R47E PTP1B; ratio of kcat/KM, WT over R47E PTP1B (fold decrease by the mutation)): 1.2 | Km (R24M PTP1B; R24M PTP1B aa 1–321, pH 7.4): 3 ± 0.1 µM | kcat (R24M PTP1B; R24M PTP1B aa 1–321, pH 7.4): 17 ± 1 s⁻¹ | kcat/KM x 10^7 (R24M PTP1B; R24M PTP1B aa 1–321, pH 7.4): 0.00057 x 10^7 M^−1 s^−1 | WT/R24M (R24M PTP1B; ratio of kcat/KM, WT over R24M PTP1B (fold reduction by the mutation)): 1.2 | k of initial phase (PTPD1): > 100 s⁻¹ | kcat/KM x 10^7 (PTP1B): 0.00069 x 10^7 M^−1 s^−1
